Calls of active or inactive are those of the source.
Tests used:
[1] = system: Mus musculus; assay: Antinociceptive activity in Swiss mouse assessed as inhibition of acetic acid-induced abdominal contraction at 0.1 to 100 mg/kg, ip administered 30 mins before acetic acid challenge measured after 20 mins relative to control; assay type: functional, Abdominal cavity; conditions: dose mg/kg 0.1-100; route intraperitoneal
Summary of the method: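 Writhing dose-response in mice: compounds at 0.1–10 mg/kg and standard drugs at 10–100 mg/kg, i.p. in Tween 80/saline, 30 min before i.p. 0.6% acetic acid. Constrictions and stretches were counted for 20 min at 20–22 °C, with six to eight animals per group. ID50 (dose halving the response versus control) was given as geometric mean with 95% confidence limits.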

[2] = system: Mus musculus; assay: Antinociceptive activity in Swiss mouse assessed as inhibition of acetic acid-induced writhing at 10 mg/kg, ip administered 30 mins before acetic acid challenge measured after 20 mins relative to control; assay type: functional; conditions: route intraperitoneal
Summary of the method: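 Mice were given 10 mg/kg i.p. in Tween 80/0.9% NaCl (Tween ≤5%) 30 min before i.p. 0.6% acetic acid, at 20–22 °C. Abdominal constrictions plus hind-limb stretching were counted cumulatively over 20 min in individual funnels. Groups of six, randomized and blinded. Inhibition was calculated versus vehicle controls (10 ml/kg i.p.); ANOVA with Dunnett's test.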

[3] = system: Salmonella typhimurium; assay: Antibacterial activity against Salmonella Typhimurium ATCC 14028 at < 100 ug/mL by agar dilution method; assay type: functional, organism-based; conditions: Salmonella enterica subsp. enterica serovar Typhimurium
Summary of the method: (§1)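 Agar dilution on 1 mL Mueller-Hinton agar slants. Compounds were serially two-fold diluted in DMSO (final DMSO ≤2%) to give 10–100 µg/mL in the medium. Bacteria were grown on MHA at 35 °C for 24 h, suspended in 0.86% saline at 1.5 × 10^8 cell/mL (0.5 McFarland), and 1 µL was added per slant. Slants were incubated at 35 °C. Drug-free blank included; each assay run three times; MIC recorded.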

[4] = system: Escherichia coli; assay: Antibacterial activity against Escherichia coli ATCC 11775 at < 100 ug/mL by agar dilution method; assay type: functional, organism-based; summary of the method: as §1
[5] = system: Proteus mirabilis; assay: Antibacterial activity against Proteus mirabilis ATCC 25933 at < 100 ug/mL by agar dilution method; assay type: functional, organism-based; summary of the method: as §1
[6] = Toxicity in Artemia salina assessed as mortality after 24 hrs; assay type: organism-based; conditions: in vivo
Summary of the method: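 Artemia salina hatched at pH 9.0 (Na2CO3), 25 °C, strong aeration, continuous light (2000 Lux). Phototropic nauplii were collected about 12 h after hatching, and groups of 10 were exposed per well to various compound concentrations for 24 h. Survivors were counted and % deaths calculated.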

[7] = system: Staphylococcus saprophyticus; assay: Antibacterial activity against Staphylococcus saprophyticus ATCC 35552 at < 100 ug/mL by agar dilution method; assay type: functional, organism-based; summary of the method: as §1
[8] = system: Pseudomonas aeruginosa; assay: Antibacterial activity against Pseudomonas aeruginosa ATCC 27853 at < 100 ug/mL by agar dilution method; assay type: functional, organism-based; summary of the method: as §1
[9] = system: Bacillus cereus; assay: Antibacterial activity against Bacillus cereus ATCC 14579 at < 100 ug/mL by agar dilution method; assay type: functional; summary of the method: as §1
[10] = system: Staphylococcus aureus; assay: Antibacterial activity against Staphylococcus aureus ATCC 6538P at < 100 ug/mL by agar dilution method; assay type: functional, organism-based; summary of the method: as §1
[11] = system: Bacillus subtilis; assay: Antibacterial activity against Bacillus subtilis ATCC 23858 at < 100 ug/mL by agar dilution method; assay type: functional, organism-based; summary of the method: as §1
[12] = system: Enterobacter cloacae; assay: Antibacterial activity against Enterobacter cloacae ATCC 35030 at < 100 ug/mL by agar dilution method; assay type: functional, organism-based; summary of the method: as §1
[13] = system: Streptococcus agalactiae; assay: Antibacterial activity against Streptococcus agalactiae ATCC 13813 at < 100 ug/mL by agar dilution method; assay type: functional; summary of the method: as §1
[14] = system: Cryptococcus neoformans; assay: Antifungal activity against Cryptococcus neoformans ATCC 32264 by agar dilution method; assay type: functional
Summary of the method: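 Yeasts were grown on Sabouraud dextrose agar and adjusted to 1.0–5.0 × 10^6 cell/mL (0.5 McFarland). Agar dilution used 1 mL SDA slants holding two-fold DMSO dilutions of compound at 10–100 µg/mL, with final DMSO ≤2%. 1 µL of inoculum was added per slant, then incubated at 35 °C. Drug-free blank and ketoconazole positive control included; triplicate runs; MIC read.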

[15] = system: Nannizzia gypsea; assay: Antifungal activity against Microsporum gypseum C115 by agar dilution method; assay type: functional
Summary of the method: (§2)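 Filamentous fungi (hyalohyphomycetes, dermatophytes) were grown on SDA. Spore suspensions were set to 1.0–5.0 × 10^6 spores/mL by hemocytometer count. 1 µL was inoculated onto 1 mL SDA slants holding compound at 10–100 µg/mL (two-fold DMSO dilutions, final DMSO ≤2%), then incubated at 28–30 °C. Drug-free blank and ketoconazole control included; repeated three times; MIC determined.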

[16] = system: Trichophyton mentagrophytes; assay: Antifungal activity against Trichophyton mentagrophytes ATCC 9972 by agar dilution method; assay type: functional; summary of the method: as §2
[17] = system: Aspergillus fumigatus; assay: Antifungal activity against Aspergillus fumigatus ATCC 26934 by agar dilution method; assay type: functional; summary of the method: as §2
[18] = system: Trichophyton rubrum; assay: Antifungal activity against Trichophyton rubrum C137 by agar dilution method; assay type: functional; summary of the method: as §2
[19] = system: Rhizopus; assay: Antifungal activity against Rhizopus CL35 by agar dilution method; assay type: functional; summary of the method: as §2

Cc1c(N(C)CS(=O)(=O)[O-])c(=O)n(-c2ccccc2)n1C.[Na+] [DIPYRONE SODIUM]
54%: inhibition (INH) [1]
33%: inhibition in vivo at 10 mg/kg [2]

Cc1cccc(NC2=C(Cl)C(=O)N(c3c(C)n(C)n(-c4ccccc4)c3=O)C2=O)c1
inactive: Activity [3] | Activity [4] | Activity [5] | Activity [7] | Activity [8] | Activity [9] | Activity [10] | Activity [11] | Activity [12] | Activity [13]
90.5 mg/L: LC50 at 24 h [6]
49.7%: inhibition in vivo at 10 mg/kg [2]

COc1cccc(NC2=C(Cl)C(=O)N(c3c(C)n(C)n(-c4ccccc4)c3=O)C2=O)c1
> 1000 mg/L: LC50 at 24 h [6]
56.7%: inhibition in vivo at 10 mg/kg [2]
inactive: Activity [3] | Activity [4] | Activity [5] | Activity [7] | Activity [8] | Activity [9] | Activity [10] | Activity [11] | Activity [12] | Activity [13]

Cc1c(N2C(=O)C(Cl)=C(Nc3ccc(C(=O)O)cc3)C2=O)c(=O)n(-c2ccccc2)n1C
inactive: Activity [3] | Activity [4] | Activity [5] | Activity [7] | Activity [8] | Activity [9] | Activity [10] | Activity [11] | Activity [12] | Activity [13]
63.6%: inhibition in vivo at 10 mg/kg [2]
> 1000 mg/L: LC50 at 24 h [6]

CC(=O)N1CCN(c2ccc(OCC3COC(Cn4ccnc4)(c4ccc(Cl)cc4Cl)O3)cc2)CC1 (stereo unspecified) [KETOCONAZOLE]
15 mg/L: MIC [19]
3 mg/L: MIC [18]
6 mg/L: MIC [15]
7 mg/L: MIC [17]
5 mg/L: MIC [14]
8 mg/L: MIC [16]

Cc1c(N2C(=O)C(Cl)=C(N3CCCCC3)C2=O)c(=O)n(-c2ccccc2)n1C
> 1000 mg/L: LC50 at 24 h [6]
84.6%: inhibition in vivo at 10 mg/kg [2]
inactive: Activity [3] | Activity [4] | Activity [5] | Activity [7] | Activity [8] | Activity [9] | Activity [10] | Activity [11] | Activity [12] | Activity [13]

Cc1c(N2C(=O)C(Cl)=C(Nc3cccc(C(=O)O)c3)C2=O)c(=O)n(-c2ccccc2)n1C
> 1000 mg/L: LC50 at 24 h [6]
33.9%: inhibition in vivo at 10 mg/kg [2]
inactive: Activity [3] | Activity [4] | Activity [5] | Activity [7] | Activity [8] | Activity [9] | Activity [10] | Activity [11] | Activity [12] | Activity [13]

Cc1cc(C)cc(NC2=C(Cl)C(=O)N(c3c(C)n(C)n(-c4ccccc4)c3=O)C2=O)c1
inactive: Activity [3] | Activity [4] | Activity [5] | Activity [7] | Activity [8] | Activity [9] | Activity [10] | Activity [11] | Activity [12] | Activity [13]
> 1000 mg/L: LC50 at 24 h [6]
68.4%: inhibition in vivo at 10 mg/kg [2]

Cc1c(N2C(=O)C(Cl)=C(c3ccc[nH]3)C2=O)c(=O)n(-c2ccccc2)n1C
23.3%: inhibition in vivo at 10 mg/kg [2]
> 1000 mg/L: LC50 at 24 h [6]
inactive: Activity [3] | Activity [4] | Activity [5] | Activity [7] | Activity [8] | Activity [9] | Activity [10] | Activity [11] | Activity [12] | Activity [13]

Cc1ccc(NC2=C(Cl)C(=O)N(c3c(C)n(C)n(-c4ccccc4)c3=O)C2=O)cc1
> 1000 mg/L: LC50 at 24 h [6]
inactive: Activity [3] | Activity [4] | Activity [5] | Activity [7] | Activity [8] | Activity [9] | Activity [10] | Activity [11] | Activity [12] | Activity [13]
33.6%: inhibition in vivo at 10 mg/kg [2]

Cc1c(N2C(=O)C(Cl)=C(N3CCN(c4ccccn4)CC3)C2=O)c(=O)n(-c2ccccc2)n1C
> 1000 mg/L: LC50 at 24 h [6]
inactive: Activity [3] | Activity [4] | Activity [5] | Activity [7] | Activity [8] | Activity [9] | Activity [10] | Activity [11] | Activity [12] | Activity [13]
77.7%: inhibition in vivo at 10 mg/kg [2]

COc1cc(NC2=C(Cl)C(=O)N(c3c(C)n(C)n(-c4ccccc4)c3=O)C2=O)cc(OC)c1
inactive: Activity [3] | Activity [4] | Activity [5] | Activity [7] | Activity [8] | Activity [9] | Activity [10] | Activity [11] | Activity [12] | Activity [13]
72%: inhibition in vivo at 10 mg/kg [2]
249 mg/L: LC50 at 24 h [6]

Cc1c(N2C(=O)C(Cl)=C(Nc3cccc([N+](=O)[O-])c3)C2=O)c(=O)n(-c2ccccc2)n1C
> 1000 mg/L: LC50 at 24 h [6]
29.5%: inhibition in vivo at 10 mg/kg [2]
inactive: Activity [3] | Activity [4] | Activity [5] | Activity [7] | Activity [8] | Activity [9] | Activity [10] | Activity [11] | Activity [12] | Activity [13]

Cc1c(N2C(=O)C(Cl)=C(Nc3cccc(Cl)c3)C2=O)c(=O)n(-c2ccccc2)n1C
38.9%: inhibition in vivo at 10 mg/kg [2]
86.2 mg/L: LC50 at 24 h [6]
inactive: Activity [3] | Activity [4] | Activity [5] | Activity [7] | Activity [8] | Activity [9] | Activity [10] | Activity [11] | Activity [12] | Activity [13]

Cc1c(N2C(=O)C(Cl)=C(NCCc3ccccc3)C2=O)c(=O)n(-c2ccccc2)n1C
81.8%: inhibition in vivo at 10 mg/kg [2]
inactive: Activity [3] | Activity [4] | Activity [5] | Activity [7] | Activity [8] | Activity [9] | Activity [10] | Activity [11] | Activity [12] | Activity [13]
> 1000 mg/L: LC50 at 24 h [6]

COc1ccc(NC2=C(Cl)C(=O)N(c3c(C)n(C)n(-c4ccccc4)c3=O)C2=O)cc1
inactive: Activity [3] | Activity [4] | Activity [5] | Activity [7] | Activity [8] | Activity [9] | Activity [10] | Activity [11] | Activity [12] | Activity [13]
> 1000 mg/L: LC50 at 24 h [6]
31.2%: inhibition in vivo at 10 mg/kg [2]

— ChEMBL document CHEMBL1275265, “Synthesis and biological evaluation of N-antipyrine-4-substituted amino-3-chloromaleimide derivatives” (Eur J Med Chem, 2010)
